One may read the IC50 as the concentration at which inhibition is half-maximal. As a reminder, the AUC(0-inf) is total exposure, with the tail of the curve extrapolated. A lower AUC(0-inf) goes with less exposure.

SMILES strings stand for the structures. Residue numbers refer to the chain shown, from its start.

One data set concerns VCaP. The data set can be described thus: Antiproliferative activity against human VCaP cells assessed as reduction in cell viability incubated for 6 days by CCK8 assay. The conditions noted are these: 144 h. The format is functional, cell-based. The gist of the method: (§1)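 Cells seeded (2×10^4 per well for VCaP, 1–3×10^3 for the others) and compound added after 24 h as a 9-point, 3-fold serial dilution. Exposure 6 days, then CCK-8 for 1–4 h and absorbance at 450 nm. IC50 from curve fit, mean of at least two independent experiments run in duplicate.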
(In general: Tetrazolium dyes change colour on reduction, which living cells bring about.)

The subject of another data set is CWR22R. The data set can be described thus: Antiproliferative activity against human 22Rv1 cells assessed as reduction in cell viability incubated for 6 days by CCK8 assay. The format is functional, cell-based. As to conditions: 22Rv1, 144 h. A digest of the protocol: as §1
Data set [1] has as its system T1, Androgen receptor (Homo sapiens), P10275 [F877L].
T1 sequence (whole entry): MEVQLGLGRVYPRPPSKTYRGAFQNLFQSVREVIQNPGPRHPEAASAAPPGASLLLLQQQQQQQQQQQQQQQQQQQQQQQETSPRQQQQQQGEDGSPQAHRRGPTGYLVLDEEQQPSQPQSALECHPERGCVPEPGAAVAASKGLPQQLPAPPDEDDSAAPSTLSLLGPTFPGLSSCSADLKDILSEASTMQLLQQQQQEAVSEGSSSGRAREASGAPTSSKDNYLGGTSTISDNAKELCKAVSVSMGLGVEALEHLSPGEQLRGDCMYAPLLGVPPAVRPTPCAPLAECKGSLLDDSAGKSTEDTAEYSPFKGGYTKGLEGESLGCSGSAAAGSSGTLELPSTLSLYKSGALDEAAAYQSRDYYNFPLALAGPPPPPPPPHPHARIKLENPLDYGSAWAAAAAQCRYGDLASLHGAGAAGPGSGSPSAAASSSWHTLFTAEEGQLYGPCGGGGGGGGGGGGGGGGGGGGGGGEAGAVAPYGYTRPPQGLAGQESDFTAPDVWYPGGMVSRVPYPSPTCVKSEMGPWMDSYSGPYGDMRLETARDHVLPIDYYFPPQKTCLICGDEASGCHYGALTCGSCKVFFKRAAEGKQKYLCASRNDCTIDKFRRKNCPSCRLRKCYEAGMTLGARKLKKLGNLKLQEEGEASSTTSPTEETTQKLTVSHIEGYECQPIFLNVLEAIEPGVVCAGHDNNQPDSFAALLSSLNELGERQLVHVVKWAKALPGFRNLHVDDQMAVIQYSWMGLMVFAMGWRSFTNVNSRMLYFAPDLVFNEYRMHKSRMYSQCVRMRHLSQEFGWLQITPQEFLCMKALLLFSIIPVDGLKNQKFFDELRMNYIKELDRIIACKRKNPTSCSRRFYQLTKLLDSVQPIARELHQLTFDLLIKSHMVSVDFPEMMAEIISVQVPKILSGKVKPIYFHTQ
The data set can be described thus: Antagonist activity against human AR F876L mutant expressed in human PC3 cells assessed as inhibition of 1 nM R1881-induced transactivation incubated for 24 hrs by dual luciferase reporter gene assay. The format is cell-based. The gist of the method:
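PC-3 cells in DMEM/F12 (1:1) with 5% charcoal-stripped FBS, cotransfected with 50 ng F876L AR plasmid and 50 ng AR luciferase reporter per well. 24 h post-transfection, compound plus 1 nM R1881 for 24 h. Firefly luminescence normalized to Renilla; mean ± SEM, n = 3.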
For orientation: A reporter such as luciferase makes a cellular process visible.

Data set [2] in a line: AUC ( 0 to infinity) in Sprague-Dawley rat at 30 mg/kg, po measured upto 24 hrs by LC-MS/MS analysis. It is filed as ADME, organism-based. Set-up: dose 30 mg/kg, time infinity, route oral. As to conditions: in vivo. A digest of the protocol:
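Male SD rats (N = 3), single oral 30 mg/kg in PEG200/DMA (9:1, v/v). Blood from retrobulbar vein at 0–24 h; heparinized plasma, protein precipitation with methanol, LC-MS/MS quantitation; parameters by non-compartmental analysis.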

Data set [3] deals with T2, Androgen receptor (Homo sapiens) (UniProt P10275).
T2 sequence (whole entry): T1 sequence (whole entry) with L877F
The data set can be described thus: Antagonist activity at androgen receptor in human VCaP cells assessed as inhibition of R1881-induced PSA mRNA expression after 24 hrs by qRT-PCR analysis. It is filed as cell-based. A digest of the protocol:
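VCaP cells held 48 h in DMEM with 5% charcoal-stripped FBS, then 24 h with compound plus 0.2 nM R1881. TRIzol RNA extraction, cDNA synthesis, qRT-PCR for the target mRNA normalized to GAPDH; mean ± SD, n = 3.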

Take `Cc1ccc(-c2c(C)noc2C)cc1Nc1ccc(C#N)c(Cl)c1`: the IC50 came to 0.7 µM in the data set with VCaP and 3.5 µM in the data set with CWR22R. The Activity entry in data set [1] and in data set [3] was “Dose-dependent effect” in each case. The compound further registered an AUC(0-inf) in data set [2] of 4060 ng·h/mL.

These data come from ChEMBL document CHEMBL4346686, “Discovery and biological evaluation of novel androgen receptor antagonist for castration-resistant prostate cancer” (Eur J Med Chem, 2019).
